Data: ChEMBL document CHEMBL5696444 (Nat Commun, 2017)
Active and inactive are the calls of the source. No cut-off for these calls is given here.

How the values were obtained:
[1] = target: Rho-associated protein kinase 1 (Homo sapiens) (UniProt Q13464); assay: Inhibition of ROCK1 (unknown origin) at 100 nM in the presence of ATP by Kinome scan method relative to control
[2] = target: Calcium/calmodulin-dependent protein kinase type 1 (Homo sapiens) (UniProt Q14012); assay: Inhibition of CAMK1 (unknown origin) at 100 nM in the presence of ATP by Kinome scan method relative to control
[3] = target: Aurora kinase B (Homo sapiens) (UniProt Q96GD4); assay: Inhibition of AURKB (unknown origin) at 1000 nM in the presence of ATP by Kinome scan method relative to control
[4] = target: Dual specificity protein kinase CLK2 (Homo sapiens, UniProt P49760); assay: Inhibition of N-terminal FLAG-tagged human CLK2 at 1110 nM in the presence of ATP by Kinome scan method relative to control
[5] = target: Mitogen-activated protein kinase 8 (Homo sapiens) (UniProt P45983); assay: Inhibition of MAPK8 (unknown origin) at 100 nM in the presence of ATP by Kinome scan method relative to control
[6] = target: Dual specificity tyrosine-phosphorylation-regulated kinase 1A (Homo sapiens, UniProt Q13627); assay: Inhibition of DYRK1A (unknown origin) at 1110 nM in the presence of ATP by Kinome scan method relative to control; details: time > 6.0 hrs
[7] = target: Dual specificity protein kinase CLK1 (Homo sapiens) (UniProt P49759); assay: Inhibition of CLK (unknown origin) in human 184-hTERT cells assessed as induction in alternative splicing effect in MRPS10-GUCA1B level incubated for 6 hrs by RT-PCR analysis; assay type: cell-based; details: dose 0.2-5 µM
Sequence of Dual specificity protein kinase CLK1 (Homo sapiens) (P49759 whole entry, looked up, canonical isoform): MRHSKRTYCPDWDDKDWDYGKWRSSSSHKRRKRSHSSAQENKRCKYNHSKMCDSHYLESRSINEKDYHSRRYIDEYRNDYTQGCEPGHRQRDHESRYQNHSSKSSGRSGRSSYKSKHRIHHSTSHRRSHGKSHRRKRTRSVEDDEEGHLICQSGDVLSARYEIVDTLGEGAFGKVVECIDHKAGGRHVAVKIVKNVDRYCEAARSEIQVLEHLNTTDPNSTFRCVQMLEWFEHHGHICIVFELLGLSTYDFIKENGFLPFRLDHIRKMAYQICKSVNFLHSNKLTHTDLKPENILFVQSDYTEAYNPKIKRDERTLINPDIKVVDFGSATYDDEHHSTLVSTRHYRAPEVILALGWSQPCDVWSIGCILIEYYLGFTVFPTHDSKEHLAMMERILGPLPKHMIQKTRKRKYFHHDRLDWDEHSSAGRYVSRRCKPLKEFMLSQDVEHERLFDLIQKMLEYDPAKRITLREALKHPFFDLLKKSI
Method in brief: (§1)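 Cells exposed to graded T3 concentrations for 6 h (chosen to avoid cytotoxicity), with a DMSO vehicle control. Total RNA was reverse-transcribed with oligo-dT primers. Targeted splice or conjoined-gene products were quantified by real-time qPCR or by targeted next-generation sequencing. Conjoined-gene isoform expression was normalized to a sequenced housekeeping gene.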

[8] = target: Serine/threonine-protein kinase pim-1 (Homo sapiens) (UniProt P11309); assay: Inhibition of PIM1 (unknown origin) at 100 nM in the presence of ATP by Kinome scan method relative to control
Sequence of Serine/threonine-protein kinase pim-1 (Homo sapiens) (P11309 whole entry, looked up): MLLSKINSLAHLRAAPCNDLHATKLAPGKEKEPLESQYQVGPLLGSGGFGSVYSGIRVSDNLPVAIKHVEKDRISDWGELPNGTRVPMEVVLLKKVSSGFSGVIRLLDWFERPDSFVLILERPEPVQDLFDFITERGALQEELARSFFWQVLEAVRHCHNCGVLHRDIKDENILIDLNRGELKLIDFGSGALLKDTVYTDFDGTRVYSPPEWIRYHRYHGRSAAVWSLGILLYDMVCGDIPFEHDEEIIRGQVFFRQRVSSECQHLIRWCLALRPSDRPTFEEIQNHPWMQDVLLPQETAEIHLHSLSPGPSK

[9] = target: Dual specificity tyrosine-phosphorylation-regulated kinase 1B (Homo sapiens, UniProt Q9Y463); assay: Inhibition of DYRK1B (unknown origin) at 123 nM in the presence of ATP by Kinome scan method relative to control; details: time > 6.0 hrs
[10] = target: Dual specificity protein kinase CLK1 (Homo sapiens) (UniProt P49759); assay: Inhibition of CLK (unknown origin) in human HCT-116 cells assessed as induction in alternative splicing effect in S6K canonical isoform incubated for 6 hrs by RT-PCR analysis; assay type: cell-based; details: dose 0.2-5 µM; method in brief: as §1
[11] = target: Mitogen-activated protein kinase 3 (Homo sapiens) (UniProt P27361); assay: Inhibition of MAPK3 (unknown origin) at 1000 nM in the presence of ATP by Kinome scan method relative to control
Sequence of Mitogen-activated protein kinase 3 (Homo sapiens) (P27361 whole entry): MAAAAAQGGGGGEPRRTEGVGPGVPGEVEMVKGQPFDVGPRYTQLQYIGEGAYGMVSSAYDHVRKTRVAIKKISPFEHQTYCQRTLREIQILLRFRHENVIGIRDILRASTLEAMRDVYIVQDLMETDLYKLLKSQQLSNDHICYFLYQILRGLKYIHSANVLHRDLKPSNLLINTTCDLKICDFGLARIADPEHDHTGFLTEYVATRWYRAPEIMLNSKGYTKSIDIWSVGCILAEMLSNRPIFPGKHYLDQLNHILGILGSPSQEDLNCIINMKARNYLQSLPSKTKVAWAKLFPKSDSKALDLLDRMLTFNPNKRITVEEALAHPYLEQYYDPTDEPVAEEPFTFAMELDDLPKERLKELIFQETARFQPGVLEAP

[12] = target: SRSF protein kinase 2 (Homo sapiens) (UniProt P78362); assay: Inhibition of SRPK2 (unknown origin) at 1110 nM in the presence of ATP by Kinome scan method relative to control; details: time > 6.0 hrs
Sequence of SRSF protein kinase 2 (Homo sapiens) (P78362 whole entry, looked up): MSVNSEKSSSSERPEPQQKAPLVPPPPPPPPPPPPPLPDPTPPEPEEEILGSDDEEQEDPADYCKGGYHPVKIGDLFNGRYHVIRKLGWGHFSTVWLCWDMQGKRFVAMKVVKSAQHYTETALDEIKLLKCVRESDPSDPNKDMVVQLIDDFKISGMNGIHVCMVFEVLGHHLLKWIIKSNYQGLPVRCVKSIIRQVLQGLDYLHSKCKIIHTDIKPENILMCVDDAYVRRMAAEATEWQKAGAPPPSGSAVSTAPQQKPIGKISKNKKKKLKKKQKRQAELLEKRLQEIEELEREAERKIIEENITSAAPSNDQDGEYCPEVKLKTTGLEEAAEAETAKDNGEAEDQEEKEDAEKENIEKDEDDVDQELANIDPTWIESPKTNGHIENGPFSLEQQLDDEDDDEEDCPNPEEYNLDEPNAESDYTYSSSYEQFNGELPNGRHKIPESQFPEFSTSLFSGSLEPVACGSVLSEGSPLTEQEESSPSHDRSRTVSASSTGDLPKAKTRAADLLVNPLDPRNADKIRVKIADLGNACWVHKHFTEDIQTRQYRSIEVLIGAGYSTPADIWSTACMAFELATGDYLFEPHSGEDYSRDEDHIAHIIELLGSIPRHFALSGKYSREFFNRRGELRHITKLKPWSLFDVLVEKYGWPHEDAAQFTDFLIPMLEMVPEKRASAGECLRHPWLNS

HCT-116 [13] = assay: Induction of cell cycle arrest in human HCT-116 cells assessed as G2/M phase at 5 uM incubated for 24 hrs by flow cytometry analysis (Rvb=17.9%); assay type: functional
[14] = target: Dual specificity protein kinase CLK1 (Homo sapiens) (UniProt P49759); assay: Inhibition of CLK (unknown origin) in human 184-hTERT cells assessed as induction in alternative splicing effect in S6K canonical isoform incubated for 6 hrs by RT-PCR analysis; assay type: cell-based; details: dose 0.2-5 µM; method in brief: as §1
HCT-116 [15] = assay: Induction of cell cycle arrest in human HCT-116 cells assessed as G0/G1 phase at 0.5 uM incubated for 24 hrs by flow cytometry analysis (Rvb=35.7%); assay type: functional
[16] = target: Interleukin-1 receptor-associated kinase 4 (Homo sapiens) (UniProt Q9NWZ3); assay: Inhibition of IRAK4 (unknown origin) at 100 nM in the presence of ATP by Kinome scan method relative to control
[17] = target: Proto-oncogene tyrosine-protein kinase receptor Ret (Homo sapiens) (UniProt P07949); assay: Inhibition of RET (unknown origin) at 1000 nM in the presence of ATP by Kinome scan method relative to control
[18] = target: Dual specificity protein kinase CLK1 (Homo sapiens) (UniProt P49759); assay: Inhibition of CLK (unknown origin) in human HCT-116 cells assessed as induction in alternative splicing effect in RBM25-PSEN1 level incubated for 6 hrs by RT-PCR analysis; assay type: cell-based; details: dose 0.2-5 µM; method in brief: as §1
[19] = target: Serine/threonine-protein kinase PLK1 (Homo sapiens) (UniProt P53350); assay: Inhibition of PLK1 (unknown origin) at 100 nM in the presence of ATP by Kinome scan method relative to control
[20] = target: Serine/threonine-protein kinase B-raf (Homo sapiens) (UniProt P15056); assay: Inhibition of BRAF (unknown origin) at 100 nM in the presence of ATP by Kinome scan method relative to control
Sequence of Serine/threonine-protein kinase B-raf (Homo sapiens) (P15056 whole entry): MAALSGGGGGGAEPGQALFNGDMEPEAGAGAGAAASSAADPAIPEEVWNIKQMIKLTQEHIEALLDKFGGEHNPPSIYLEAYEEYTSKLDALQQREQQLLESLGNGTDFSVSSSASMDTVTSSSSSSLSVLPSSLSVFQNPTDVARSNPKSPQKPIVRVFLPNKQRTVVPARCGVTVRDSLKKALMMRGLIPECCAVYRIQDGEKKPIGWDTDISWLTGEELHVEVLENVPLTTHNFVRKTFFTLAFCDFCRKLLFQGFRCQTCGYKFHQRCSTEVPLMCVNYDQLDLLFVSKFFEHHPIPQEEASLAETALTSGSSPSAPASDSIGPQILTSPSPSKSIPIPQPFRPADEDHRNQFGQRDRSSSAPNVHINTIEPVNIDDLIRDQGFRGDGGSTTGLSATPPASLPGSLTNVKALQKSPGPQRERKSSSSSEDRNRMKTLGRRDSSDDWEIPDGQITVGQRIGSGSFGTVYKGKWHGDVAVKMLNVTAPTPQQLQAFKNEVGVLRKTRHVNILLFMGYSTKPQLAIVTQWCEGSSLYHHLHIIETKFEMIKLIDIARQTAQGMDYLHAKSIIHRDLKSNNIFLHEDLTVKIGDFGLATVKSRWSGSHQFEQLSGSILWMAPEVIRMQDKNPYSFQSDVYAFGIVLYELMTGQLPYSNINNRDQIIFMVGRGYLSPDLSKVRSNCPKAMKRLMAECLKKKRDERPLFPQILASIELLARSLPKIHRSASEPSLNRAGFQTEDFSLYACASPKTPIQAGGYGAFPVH

[21] = target: Fibroblast growth factor receptor 1 (Homo sapiens) (UniProt P11362); assay: Inhibition of FGFR1 (unknown origin) at 1000 nM in the presence of ATP by Kinome scan method relative to control
HCT-116 [22] = assay: Induction of cell cycle arrest in human HCT-116 cells assessed as sub G0/G1 phase at 5 uM incubated for 6 hrs by flow cytometry analysis (Rvb=1.6%); assay type: functional
Homo sapiens = organism: Homo sapiens; assay: Inhibition of CDK2/cyclin A (unknown origin) at 100 nM in the presence of ATP by Kinome scan method relative to control
HCT-116 [23] = assay: Induction of apoptosis in human HCT-116 cells assessed as necrosis cells at 1 uM incubated for > 6 hrs by annexin V/PI staining based analysis (Rvb=0.55%); assay type: functional
[24] = target: Casein kinase I isoform alpha (Homo sapiens) (UniProt P48729); assay: Inhibition of CSNK1A1 (unknown origin) at 1000 nM in the presence of ATP by Kinome scan method relative to control
Sequence of Casein kinase I isoform alpha (Homo sapiens) (P48729 2-337 limits assumed): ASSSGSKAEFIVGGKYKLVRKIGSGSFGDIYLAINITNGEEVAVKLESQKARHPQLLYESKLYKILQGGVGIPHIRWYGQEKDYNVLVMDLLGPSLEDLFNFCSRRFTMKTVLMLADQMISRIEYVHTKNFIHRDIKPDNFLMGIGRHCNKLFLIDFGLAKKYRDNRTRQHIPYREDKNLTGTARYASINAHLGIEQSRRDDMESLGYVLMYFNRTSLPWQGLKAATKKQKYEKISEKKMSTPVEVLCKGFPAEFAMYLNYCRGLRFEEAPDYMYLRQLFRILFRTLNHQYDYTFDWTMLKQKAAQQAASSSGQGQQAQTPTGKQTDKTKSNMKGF

[25] = target: Dual specificity protein kinase CLK1 (Homo sapiens) (UniProt P49759); assay: Inhibition of CLK (unknown origin) in human MDA-MB-468 cells assessed as SRSF1 phosphorylation level incubated for 3 hrs by immunoblot analysis; assay type: cell-based
[26] = target: Mitogen-activated protein kinase 3 (Homo sapiens) (UniProt P27361); assay: Inhibition of MAPK3 (unknown origin) at 100 nM in the presence of ATP by Kinome scan method relative to control
[27] = target: Dual specificity tyrosine-phosphorylation-regulated kinase 3 (Homo sapiens) (UniProt O43781); assay: Inhibition of DYRK3 (unknown origin) at 1110 nM in the presence of ATP by Kinome scan method relative to control; details: time > 6.0 hrs
Sequence of Dual specificity tyrosine-phosphorylation-regulated kinase 3 (Homo sapiens) (O43781 whole entry): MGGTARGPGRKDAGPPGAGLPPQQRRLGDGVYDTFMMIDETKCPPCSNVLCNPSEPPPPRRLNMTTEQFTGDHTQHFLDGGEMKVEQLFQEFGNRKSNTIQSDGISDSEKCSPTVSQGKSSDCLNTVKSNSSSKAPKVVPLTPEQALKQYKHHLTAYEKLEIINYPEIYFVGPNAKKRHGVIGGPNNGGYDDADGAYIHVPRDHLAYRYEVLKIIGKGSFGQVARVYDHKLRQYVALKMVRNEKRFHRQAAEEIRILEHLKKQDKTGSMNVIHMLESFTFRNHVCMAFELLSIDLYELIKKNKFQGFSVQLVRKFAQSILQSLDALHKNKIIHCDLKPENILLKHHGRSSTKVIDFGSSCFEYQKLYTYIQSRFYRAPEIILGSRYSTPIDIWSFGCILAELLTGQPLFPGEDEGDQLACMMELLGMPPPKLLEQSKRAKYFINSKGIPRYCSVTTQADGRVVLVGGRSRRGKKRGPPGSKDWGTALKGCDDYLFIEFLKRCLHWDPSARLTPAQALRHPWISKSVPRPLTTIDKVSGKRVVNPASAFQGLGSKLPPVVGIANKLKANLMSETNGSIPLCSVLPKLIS

[28] = target: Ephrin type-A receptor 5 (Homo sapiens) (UniProt P54756); assay: Inhibition of EPHA5 (unknown origin) at 1000 nM in the presence of ATP by Kinome scan method relative to control
[29] = target: Casein kinase I isoform alpha (Homo sapiens) (UniProt P48729); assay: Inhibition of CSNK1A1 (unknown origin) at 100 nM in the presence of ATP by Kinome scan method relative to control
[30] = target: CDK7/Cyclin H/MNAT1 (Homo sapiens) (UniProt P51946+P50613+P51948); assay: Inhibition of CDK7/cyclin H/MNAT1 (unknown origin) at 100 nM in the presence of ATP by Kinome scan method relative to control; assay type: protein-complex assay

Sequence of Rho-associated protein kinase 1 (Homo sapiens) (Q13464 2-1354 limits assumed): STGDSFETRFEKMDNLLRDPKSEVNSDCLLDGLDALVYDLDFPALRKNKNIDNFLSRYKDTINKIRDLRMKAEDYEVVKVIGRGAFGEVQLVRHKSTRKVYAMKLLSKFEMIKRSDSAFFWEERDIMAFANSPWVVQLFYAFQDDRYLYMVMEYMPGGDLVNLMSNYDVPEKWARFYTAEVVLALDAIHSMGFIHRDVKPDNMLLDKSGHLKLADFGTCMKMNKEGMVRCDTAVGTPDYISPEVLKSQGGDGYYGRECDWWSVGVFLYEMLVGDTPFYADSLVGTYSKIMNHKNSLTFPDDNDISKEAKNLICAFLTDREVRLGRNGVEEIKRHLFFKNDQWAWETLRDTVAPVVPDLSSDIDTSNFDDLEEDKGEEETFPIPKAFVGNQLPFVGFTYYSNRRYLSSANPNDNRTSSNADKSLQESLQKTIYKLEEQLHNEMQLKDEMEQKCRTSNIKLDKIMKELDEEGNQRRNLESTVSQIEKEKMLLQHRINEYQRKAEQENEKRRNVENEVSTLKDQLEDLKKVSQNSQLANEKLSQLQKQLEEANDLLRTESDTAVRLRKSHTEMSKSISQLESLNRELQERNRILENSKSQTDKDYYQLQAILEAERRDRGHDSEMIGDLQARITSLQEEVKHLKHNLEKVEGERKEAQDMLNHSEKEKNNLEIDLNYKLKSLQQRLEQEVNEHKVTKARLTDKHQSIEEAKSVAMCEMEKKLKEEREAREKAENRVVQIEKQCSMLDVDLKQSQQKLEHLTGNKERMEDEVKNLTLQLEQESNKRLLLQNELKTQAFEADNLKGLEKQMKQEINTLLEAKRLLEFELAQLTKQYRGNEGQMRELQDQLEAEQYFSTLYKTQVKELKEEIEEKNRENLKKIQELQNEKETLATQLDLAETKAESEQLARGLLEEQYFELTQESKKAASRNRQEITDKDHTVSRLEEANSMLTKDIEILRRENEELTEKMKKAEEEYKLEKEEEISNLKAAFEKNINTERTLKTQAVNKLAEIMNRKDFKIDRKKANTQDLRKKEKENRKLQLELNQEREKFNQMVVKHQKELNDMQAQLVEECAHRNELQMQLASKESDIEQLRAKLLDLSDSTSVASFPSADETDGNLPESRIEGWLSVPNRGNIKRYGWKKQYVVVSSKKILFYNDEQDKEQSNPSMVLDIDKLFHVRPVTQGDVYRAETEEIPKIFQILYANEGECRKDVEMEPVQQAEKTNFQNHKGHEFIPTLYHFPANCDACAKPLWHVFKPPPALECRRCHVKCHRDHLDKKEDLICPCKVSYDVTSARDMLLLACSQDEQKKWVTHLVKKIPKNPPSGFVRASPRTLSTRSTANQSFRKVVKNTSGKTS

In the case of `CN1CCN(C(=O)C(C)(C)c2ccc(C(=O)Nc3cn4cc(-c5ccncc5)ccc4n3)cc2)CC1` [T3-CLK], the inhibition [1] is reported as 5%, the inhibition [2] is reported as 7% and the inhibition [3] is reported as 16%. For the same compound, the inhibition [4] was 100%, the inhibition [5] was 5% and the inhibition [6] was 97%. For the same compound, the inhibition [7] was “Dose-Dependent Effect”, the inhibition [8] was 16% and the inhibition [9] was 63%. For the same compound, the inhibition [10] was “Dose-Dependent Effect”, the inhibition [11] was 6% and the inhibition [12] was 5%. For the same compound, the Activity (HCT-116 [13]) was 41.2%, the inhibition [14] was “Dose-Dependent Effect” and the Activity (HCT-116 [15]) was 11.4%. For the same compound, the inhibition [16] was 25%, the inhibition [17] was -2% and the inhibition [18] was “Dose-Dependent Effect”. It also gave an inhibition [19] of 8%, an inhibition [20] of 9% and an inhibition [21] of 9%. The Activity (HCT-116 [22]) was 2.2%, the inhibition (Homo sapiens) was 0% and the Activity (HCT-116 [23]) was 0.73%. The inhibition [24] was -3%, the inhibition [25] was “Active” and the inhibition [26] was 6%. The inhibition [27] was 4%, the inhibition [28] was -5% and the inhibition [29] was -4%. For the same compound, the inhibition [30] was 1%.
